Source: ChEMBL document CHEMBL5674880 (PLoS One, 2018)

Columns and labels:
Format in all cases: functional, cell-based
RPMI-6666 = assay: Antiproliferative activity against human RPMI-6666 cells after 10 days; conditions: RPMI-6666, 240 h
SJSA-1 = assay: Antiproliferative activity against human SJSA-1 cells after 10 days; conditions: SJSA-1, 240 h
DOHH-2 = assay: Antiproliferative activity against human DOHH-2 cells after 10 days; conditions: DOHH-2, 240 h
Outline: (§1)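 10-day 2D proliferation screen of a broad cancer cell panel (about 240 lines, Eurofins Oncopanel). All lines were mycoplasma negative and STR verified. Compounds were dosed up to a top concentration of 10 μM or 25 μM, depending on the inhibitor. Anti-proliferative IC50 values are the average of three biological replicates.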

[1] = Antiproliferative activity against human KHOS-240S cells after 10 days; conditions: 240 h
Outline: (§2)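 Broad cancer cell line panel (Eurofins Oncopanel, about 240 lines; mycoplasma negative, STR verified) grown in 2D culture and exposed to compound in a 10-day proliferation assay. The top concentration was 10 μM for the SMYD2 inhibitor series and 25 μM for the SMYD3 inhibitor. The proliferative IC50 is taken from concentration-response data, each value the mean of three biological replicates.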

MV4-11 = assay: Antiproliferative activity against human MV4-11 cells after 10 days; conditions: MV4-11, 240 h; outline: as §2
DLD-1 = assay: Antiproliferative activity against human DLD-1 cells after 10 days; conditions: DLD-1, 240 h; outline: as §1
COLO 201 = assay: Antiproliferative activity against human COLO201 cells after 10 days; conditions: COLO 201, 240 h; outline: as §1
CAKI-1 = assay: Antiproliferative activity against human CAKI-1 cells after 10 days; conditions: CAKI-1, 240 h
Outline: (§3)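 Tested as part of a 240-line cancer cell panel (Eurofins Oncopanel); all lines were mycoplasma-negative and STR-verified. Cells were exposed to a compound concentration series in 2D culture for 10 days. The highest concentration was 10 μM or 25 μM, depending on the inhibitor. Antiproliferative IC50 was derived from the mean of three biological replicates.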

[2] = Antiproliferative activity against human SW579 cells after 10 days; conditions: SW579, 240 h
OE33 = assay: Antiproliferative activity against human OE33 cells after 10 days; conditions: OE33, 240 h; outline: as §2
U-266 = assay: Antiproliferative activity against human U266B1 cells after 10 days; conditions: U-266, 240 h
DMS-114 = assay: Antiproliferative activity against human DMS-114 cells after 10 days; conditions: DMS-114, 240 h; outline: as §1
NCI-H441 = assay: Antiproliferative activity against human NCI-H441 cells after 10 days; conditions: NCI-H441, 240 h; outline: as §2
DMS-273 = assay: Antiproliferative activity against human DMS-273 cells after 10 days; conditions: DMS-273, 240 h; outline: as §1
SCaBER = assay: Antiproliferative activity against human SCaBER cells after 10 days; conditions: 240 h
UMUC3 = assay: Antiproliferative activity against human UM-UC-3 cells after 10 days; conditions: UMUC3, 240 h
SNU-5 = assay: Antiproliferative activity against human SNU-5 cells after 10 days; conditions: SNU-5, 240 h
CAL-62 = assay: Antiproliferative activity against human CAL-62 cells after 10 days; conditions: CAL-62, 240 h; outline: as §3
BeWo = assay: Antiproliferative activity against human BeWo cells after 10 days; conditions: 240 h; outline: as §3
SNU-16 = assay: Antiproliferative activity against human SNU-16 cells after 10 days; conditions: SNU-16, 240 h
[3] = Antiproliferative activity against human C32TG cells after 10 days; conditions: 240 h; outline: as §3
Hs746T = assay: Antiproliferative activity against human Hs746T cells after 10 days; conditions: 240 h; outline: as §1
MDA-MB-436 = assay: Antiproliferative activity against human MDA-MB-436 cells after 10 days; conditions: MDA-MB-436, 240 h; outline: as §2
5637 = assay: Antiproliferative activity against human 5637 cells after 10 days; conditions: Homo sapiens, 5637, 240 h; outline: as §3
SAOS-2 = assay: Antiproliferative activity against human SAOS-2 cells after 10 days; conditions: SAOS-2, 240 h
NCI-H69 = assay: Antiproliferative activity against human NCI-H69 cells after 10 days; conditions: NCI-H69, 240 h; outline: as §2
RD = assay: Antiproliferative activity against human RD cells after 10 days; conditions: 240 h; outline: as §2
Raji = assay: Antiproliferative activity against human Raji cells after 10 days; conditions: 240 h
MEG-01 = assay: Antiproliferative activity against human MEG-01 cells after 10 days; conditions: MEG-01, 240 h; outline: as §2
J82 = assay: Antiproliferative activity against human J82 cells after 10 days; conditions: J82, 240 h; outline: as §2
SW684 = assay: Antiproliferative activity against human SW684 cells after 10 days; conditions: SW684, 240 h
MOLT-16 = assay: Antiproliferative activity against human MOLT-16 cells after 10 days; conditions: MOLT-16, 240 h; outline: as §2
SK-N-DZ = assay: Antiproliferative activity against human SK-N-DZ cells after 10 days; conditions: 240 h
HCT-116 = assay: Antiproliferative activity against human HCT-116 cells after 10 days; conditions: HCT-116, 240 h; outline: as §1
[4] = Antiproliferative activity against human C4-1 cells after 10 days; conditions: C4-1, 240 h; outline: as §3
HPAF-II = assay: Antiproliferative activity against human HPAF-II cells after 10 days; conditions: 240 h; outline: as §1
CRO-AP2 = assay: Antiproliferative activity against human CRO-AP2 cells after 10 days; conditions: CRO-AP2, 240 h; outline: as §1
DU-145 = assay: Antiproliferative activity against human DU-145 cells after 10 days; conditions: DU-145, 240 h; outline: as §1
Caov-3 cell line = assay: Antiproliferative activity against human Caov-3 cells after 10 days; conditions: Caov-3, 240 h; outline: as §1
A-375 = assay: Antiproliferative activity against human A-375 cells after 10 days; conditions: A-375, 240 h; outline: as §3
SiHa = assay: Antiproliferative activity against human SiHa cells after 10 days; conditions: 240 h
SU.86.86 = assay: Antiproliferative activity against human SU-86-86 cells after 10 days; conditions: SU.86.86, 240 h
[5] = Antiproliferative activity against human HLF cells after 10 days; conditions: 240 h; outline: as §1
MC-IXC = assay: Antiproliferative activity against human MC-IXC cells after 10 days; conditions: 240 h; outline: as §2
THP-1 = assay: Antiproliferative activity against human THP-1 cells after 10 days; conditions: THP-1, 240 h
639-V = assay: Antiproliferative activity against human 639-V cells after 10 days; conditions: 240 h; outline: as §3
COLO-320-HSR = assay: Antiproliferative activity against human COLO 320HSR cells after 10 days; conditions: 240 h; outline: as §3
HT-1080 = assay: Antiproliferative activity against human HT-1080 cells after 10 days; conditions: HT-1080, 240 h; outline: as §1
[6] = Antiproliferative activity against human RKOE6 cells after 10 days; conditions: RKOE6, 240 h
Outline: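 Tested in the Eurofins Oncopanel of about 240 cancer cell lines, all mycoplasma-negative and STR-verified. Cells were exposed to compound for 10 days in 2D culture, and a proliferative IC50 was derived from the concentration series. The highest concentration tested was 10 μM in the SMYD2 inhibitor screen and 25 μM in the SMYD3 inhibitor screen. Values are means of three biological replicates.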

Cc1cn(CCN2CCN(c3ccccc3-c3cc(C#N)cc(C(=O)NCCCN4CCCC4)c3)CC2)c2ccccc12
IC50 (RPMI-6666): 2.91 µM | IC50 (SJSA-1): 1.47 µM | IC50 (DOHH-2): 0.263 µM | IC50 [1]: 1.31 µM | IC50 (MV4-11): 1.01 µM | IC50 (DLD-1): 3.4 µM | IC50 (COLO 201): 1.06 µM | IC50 (CAKI-1): 2.79 µM | IC50 [2]: 2.98 µM | IC50 (OE33): 2 µM | IC50 (U-266): 1.26 µM | IC50 (DMS-114): 2.33 µM | IC50 (NCI-H441): 5.63 µM | IC50 (DMS-273): 0.987 µM | IC50 (SCaBER): 1.5 µM | IC50 (UMUC3): 2.91 µM | IC50 (SNU-5): 3.32 µM | IC50 (CAL-62): 2.07 µM | IC50 (BeWo): 2.88 µM | IC50 (SNU-16): 0.993 µM | IC50 [3]: 2.36 µM | IC50 (Hs746T): 4.29 µM | IC50 (MDA-MB-436): 3.03 µM | IC50 5637: 6.75 µM | IC50 (SAOS-2): 3.03 µM | IC50 (NCI-H69): 2.74 µM | IC50 (RD): 0.954 µM | IC50 (Raji): 1.59 µM | IC50 (MEG-01): 1.28 µM | IC50 (J82): 3.15 µM | IC50 (SW684): 5.75 µM | IC50 (MOLT-16): 1.11 µM | IC50 (SK-N-DZ): 3.76 µM | IC50 (HCT-116): 2.66 µM | IC50 [4]: 2.06 µM | IC50 (HPAF-II): 1.6 µM | IC50 (CRO-AP2): 2.26 µM | IC50 (DU-145): 4.13 µM | IC50 (Caov-3 cell line): 2.6 µM | IC50 (A-375): 1.91 µM | IC50 (SiHa): 3.26 µM | IC50 (SU.86.86): 3.55 µM | IC50 [5]: 2.44 µM | IC50 (MC-IXC): 1.92 µM | IC50 (THP-1): 2.86 µM | IC50 (639-V): 1.14 µM | IC50 (COLO-320-HSR): 2.74 µM | IC50 (HT-1080): 1.98 µM | IC50 [6]: 1.07 µM

O=C(NC1CN(Cc2cnn(Cc3ccccc3)c2)C1)c1cn(C2CC2)nn1
IC50 (RPMI-6666): > 10 µM | IC50 (SJSA-1): > 10 µM | IC50 (DOHH-2): > 10 µM | IC50 [1]: > 10 µM | IC50 (MV4-11): > 10 µM | IC50 (DLD-1): > 10 µM | IC50 (COLO 201): > 10 µM | IC50 (CAKI-1): > 10 µM | IC50 [2]: > 10 µM | IC50 (OE33): > 10 µM | IC50 (U-266): > 10 µM | IC50 (DMS-114): > 10 µM | IC50 (NCI-H441): > 10 µM | IC50 (DMS-273): > 10 µM | IC50 (SCaBER): > 10 µM | IC50 (UMUC3): > 10 µM | IC50 (SNU-5): > 10 µM | IC50 (CAL-62): > 10 µM | IC50 (BeWo): > 10 µM | IC50 (SNU-16): > 10 µM | IC50 [3]: > 10 µM | IC50 (Hs746T): > 10 µM | IC50 (MDA-MB-436): > 10 µM | IC50 5637: > 10 µM | IC50 (SAOS-2): > 10 µM | IC50 (NCI-H69): > 10 µM | IC50 (RD): > 10 µM | IC50 (Raji): > 10 µM | IC50 (MEG-01): > 10 µM | IC50 (J82): > 10 µM | IC50 (SW684): > 10 µM | IC50 (MOLT-16): > 10 µM | IC50 (SK-N-DZ): > 10 µM | IC50 (HCT-116): > 10 µM | IC50 [4]: > 10 µM | IC50 (HPAF-II): > 10 µM | IC50 (CRO-AP2): 0.075 µM | IC50 (DU-145): > 10 µM | IC50 (Caov-3 cell line): > 10 µM | IC50 (A-375): > 10 µM | IC50 (SiHa): > 10 µM | IC50 (SU.86.86): > 10 µM | IC50 [5]: > 10 µM | IC50 (MC-IXC): > 10 µM | IC50 (THP-1): > 10 µM | IC50 (639-V): > 10 µM | IC50 (COLO-320-HSR): > 10 µM | IC50 (HT-1080): > 10 µM | IC50 [6]: > 10 µM
